This is an account of results in ChEMBL document CHEMBL1121797, “Studies on chiral interactions of 1-(2,5-dimethoxy-4-methylphenyl)-2-aminopropane and the corresponding N-hydroxy metabolites with cytochrome P-450” (J Med Chem, 1981).

Molecules are shown by their SMILES.

Series [1] in a line: Initial rates of formation of metabolic intermediate Cytochrome P-450 at compound concentration of 30 uM. The format is ADME. The method in brief:
(§1)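 Rabbit liver microsomes at 2 mg protein/mL with 0.1 mM EDTA, 37 °C, substrate 30 μM. Complex formation started with 0.4 mM NADPH and followed by dual-wavelength absorbance, 457 vs 500 nm. Initial rate is the initial slope, ΔA×10^4 per nmol P-450 per min. Extent is the plateau absorbance. Lag is the time from NADPH addition to first 457-nm chromophore. Triplicate or single runs.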

Series [2] is described as follows: Extent rates of formation of metabolic intermediate Cytochrome P-450 at compound concentration of 30 uM. It counts as ADME. The essentials:
as §1

Series [3] has as its target T1, Cytochrome P450 2C19 (Homo sapiens, UniProt P33261). Description: Percent inhibition of formation of metabolic intermediate complex between Cytochrome P450 and compound 1a (30 uM) on extent, on pre-incubation with compound concentration of 5 uM. The format is ADME, Oryctolagus cuniculus. The conditions noted are these: rabbit, probe compound 1a (30 uM). The essentials:
(§2)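 Hepatic microsomes came from male Dutch rabbits, fasted 24 h. They were diluted to 2 mg protein/mL in 50 mM Tris-Cl with 150 mM KCl, 10 mM MgSO4 and 0.1 mM EDTA, with NADPH added, at 37 °C. Microsomes were preincubated with racemic hydroxylamine 2, then 30 µM 1a or 30 µM racemic 2 was added. Complex formation was followed as ΔA457–500 nm, and inhibition of rate and extent (plateau) was calculated.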

Series [4] deals with T1, Cytochrome P450 2C19. Put plainly: Percent inhibition of formation of metabolic intermediate complex between Cytochrome P450 and compound 1ab (30 uM) initially, following incubation at compound concentration of 20 uM. It counts as ADME, Oryctolagus cuniculus. The conditions noted are these: rabbit, probe compound 1ab (30 uM). The method in brief: (§3)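 Rabbit liver microsomes (2 mg protein/mL; Tris-Cl/KCl/MgSO4 buffer, 0.1 mM EDTA) plus NADPH, at 37 °C, were preincubated with racemic or enantiomeric amine 1. The 457-nm complex was monitored until it plateaued (6–8 min), then racemic hydroxylamine 2 was added. Initial rate and plateau extent of complex formation came from dual-wavelength ΔA457–500 nm versus time tracings.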

Series [5] concerns the target T1, Cytochrome P450 2C19. Put plainly: Percent inhibition of formation of metabolic intermediate complex between Cytochrome P450 and compound 1ab (30 uM) on extent, following incubation at compound concentration of 20 uM. It counts as ADME, Oryctolagus cuniculus. The settings on record: rabbit, probe compound 1ab (30 uM). The method in brief: as §3
Series [6] has as its target T1, Cytochrome P450 2C19. Put plainly: Percent inhibition of formation of metabolic intermediate complex between Cytochrome P450 and compound 1b (30 uM) on extent, following incubation at compound concentration of 20 uM. It counts as ADME, Oryctolagus cuniculus. The settings on record: rabbit, probe compound 1b (30 uM). The method in brief:
as §3

For series [7], the target named is T1, Cytochrome P450 2C19. Put plainly: Percent inhibition of formation of metabolic intermediate complex between Cytochrome P450 and compound 1a (30 uM) on extent, following incubation at compound concentration of 30 uM. The format is ADME, Oryctolagus cuniculus. The conditions noted are these: rabbit.
For series [8], the target named is T1, Cytochrome P450 2C19. Put plainly: Percent inhibition of formation of metabolic intermediate complex between Cytochrome P450 and compound 1a (30 uM) on extent, following incubation at compound concentration of 5 uM. The format is ADME, Oryctolagus cuniculus. The settings on record: rabbit, probe compound 1a (30 uM). The method in brief: as §2
In series [9] the target is T1, Cytochrome P450 2C19. Put plainly: Percent inhibition of formation of metabolic intermediate complex between Cytochrome P450 and compound 1a (30 uM) on extent, on pre-incubation with compound concentration of 0 uM. The format is ADME, Oryctolagus cuniculus. The settings on record: rabbit, probe compound 1a (30 uM). The essentials:
as §2

The target in series [10] is T1, Cytochrome P450 2C19. Put plainly: Percent inhibition of formation of metabolic intermediate complex between Cytochrome P450 and compound 1a (30 uM) on extent, on pre-incubation with compound concentration of 15 uM. The settings on record: rabbit, probe compound 1a (30 uM). The format is ADME, Oryctolagus cuniculus. The essentials: as §2
For series [11], the target named is T1, Cytochrome P450 2C19. Put plainly: Percent inhibition of formation of metabolic intermediate complex between Cytochrome P450 and compound 1a (30 uM) on extent, on pre-incubation with compound concentration of 30 uM. The conditions noted are these: rabbit, probe compound 1a (30 uM). It counts as ADME, Oryctolagus cuniculus. The method in brief: as §2
The target of series [12] is T1, Cytochrome P450 2C19. Description: Percent inhibition of formation of metabolic intermediate complex between Cytochrome P450 and compound 1a (30 uM) initially, following incubation at compound concentration of 15 uM. It counts as ADME, Oryctolagus cuniculus. The conditions noted are these: rabbit, probe compound 1a (30 uM). The essentials:
(§4)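 Inverse cross-inhibition in NADPH-supplemented rabbit liver microsomes at 37 °C. Preincubation with racemic hydroxylamine at 0–30 μM, monitoring 457-nm complex formation. The amine was then added at 30 μM, or racemic hydroxylamine at 30 μM. Initial rate and plateau extent were taken from ΔA457–500 nm tracings. Percent inhibition is relative to incubation in fresh microsomes.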

Series [13] deals with T1, Cytochrome P450 2C19. Description: Percent inhibition of formation of metabolic intermediate complex between Cytochrome P450 and compound 1a (30 uM) initially, following incubation at compound concentration of 20 uM. It counts as ADME, Oryctolagus cuniculus. The conditions noted are these: rabbit, probe compound 1a (30 uM).
For series [14], the target named is T1, Cytochrome P450 2C19. Description: (§5) Percent inhibition of formation of metabolic intermediate complex between Cytochrome P450 and compound 1a (30 uM) initially, following incubation at compound concentration of 30 uM. It counts as ADME, Oryctolagus cuniculus. The settings on record: rabbit, probe compound 1a (30 uM). The method in brief: as §4
Series [15] addresses T1, Cytochrome P450 2C19. The series is described as §5. The format is ADME, Oryctolagus cuniculus. The conditions noted are these: rabbit, probe compound 1a (30 uM). The essentials:
as §4
This is another data set of the same source.

Series [16] concerns the target T1, Cytochrome P450 2C19. Put plainly: Percent inhibition of formation of metabolic intermediate complex between Cytochrome P450 and compound 1a (30 uM) initially, following incubation at compound concentration of 5 uM. The format is ADME, Oryctolagus cuniculus. The settings on record: rabbit, probe compound 1a (30 uM). The method in brief:
as §4

In series [17] the target is T1, Cytochrome P450 2C19. Description: Percent inhibition of formation of metabolic intermediate complex between Cytochrome P450 and compound 1a (30 uM) initially, on pre-incubation with compound concentration of 0 uM. The settings on record: rabbit, probe compound 1a (30 uM). The format is ADME, Oryctolagus cuniculus. The method in brief:
as §4

The target of series [18] is T1, Cytochrome P450 2C19. Description: Percent inhibition of formation of metabolic intermediate complex between Cytochrome P450 and compound 1a (30 uM) initially, on pre-incubation with compound concentration of 15 uM. The conditions noted are these: rabbit, probe compound 1a (30 uM). It counts as ADME, Oryctolagus cuniculus. The method in brief: as §4
For series [19], the target named is T1, Cytochrome P450 2C19. Put plainly: Percent inhibition of formation of metabolic intermediate complex between Cytochrome P450 and compound 1a (30 uM) initially, on pre-incubation with compound concentration of 30 uM. The settings on record: rabbit, probe compound 1a (30 uM). It counts as ADME, Oryctolagus cuniculus. The method in brief: as §4
Series [20] concerns the target T1, Cytochrome P450 2C19. Description: Percent inhibition of formation of metabolic intermediate complex between Cytochrome P450 and compound 1a (30 uM) on extent, following incubation at compound concentration of 0 uM. The format is ADME, Oryctolagus cuniculus. The settings on record: rabbit, probe compound 1a (30 uM). The method in brief: as §2
Series [21] concerns the target T1, Cytochrome P450 2C19. Description: Percent inhibition of formation of metabolic intermediate complex between Cytochrome P450 and compound 1a (30 uM) on extent, following incubation at compound concentration of 15 uM. The format is ADME, Oryctolagus cuniculus. The settings on record: rabbit, probe compound 1a (30 uM). The method in brief:
as §2

Series [22] addresses T1, Cytochrome P450 2C19. Put plainly: Percent inhibition of formation of metabolic intermediate complex between Cytochrome P450 and compound 1a (30 uM) on extent, following incubation at compound concentration of 20 uM. It counts as ADME, Oryctolagus cuniculus. The settings on record: rabbit, probe compound 1a (30 uM).

T1 sequence (P33261 whole entry): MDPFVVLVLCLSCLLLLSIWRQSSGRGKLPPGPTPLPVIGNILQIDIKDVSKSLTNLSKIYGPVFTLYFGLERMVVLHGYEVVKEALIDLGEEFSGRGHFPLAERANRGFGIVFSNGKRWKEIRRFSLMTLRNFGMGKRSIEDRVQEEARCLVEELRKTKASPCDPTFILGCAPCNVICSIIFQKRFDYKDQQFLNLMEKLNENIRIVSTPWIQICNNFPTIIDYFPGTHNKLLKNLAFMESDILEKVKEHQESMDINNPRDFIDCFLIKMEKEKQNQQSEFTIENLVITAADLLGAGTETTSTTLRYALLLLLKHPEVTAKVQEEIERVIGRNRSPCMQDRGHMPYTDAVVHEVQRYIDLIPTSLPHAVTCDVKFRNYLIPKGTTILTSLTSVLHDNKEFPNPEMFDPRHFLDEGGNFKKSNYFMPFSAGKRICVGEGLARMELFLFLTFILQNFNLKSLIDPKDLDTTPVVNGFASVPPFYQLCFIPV

With `COc1cc(C[C@@H](C)NO)c(OC)cc1C.COc1cc(C[C@H](C)NO)c(OC)cc1C`, the Rate in series [1] came out at 154; in series [2], 131. Besides, the inhibition (as a rule, the change of the read-out against control, counted positive when it falls) at 5 µM came to 43% on Cytochrome P450 2C19 [3], 39% on Cytochrome P450 2C19 [8] and 39% against Cytochrome P450 2C19 [16]. Further, the inhibition at 20 µM worked out at 30% against Cytochrome P450 2C19 [4]; 12% at Cytochrome P450 2C19 [5]; 13% against Cytochrome P450 2C19 [6]; 29% on Cytochrome P450 2C19 [13]; 27% on Cytochrome P450 2C19 [22]. Also, the Inhibition (as a rule, the relative decrease from the control value, in per cent) on Cytochrome P450 2C19 [7] (30 µM) turned out to be 66%. Further, the inhibition at 30 µM on Cytochrome P450 2C19 [7] (probe compound 1a (30 uM)) came out at 73%; at Cytochrome P450 2C19 [11] it was 100%; against Cytochrome P450 2C19 [14], 72%; against Cytochrome P450 2C19 [15] it was 74%; on Cytochrome P450 2C19 [19], 100%. In addition, the values for the inhibition at 0 uM on Cytochrome P450 2C19 [9], on Cytochrome P450 2C19 [17] and on Cytochrome P450 2C19 [20] were 0%, 0% and 30%, respectively. Also, the inhibition at 15 µM at Cytochrome P450 2C19 [10] is 100%; against Cytochrome P450 2C19 [12], 51%; at Cytochrome P450 2C19 [18], 100%; against Cytochrome P450 2C19 [21], 46%.
